The results in this text go back to PubChem BioAssay AID463111 (Johns Hopkins Ion Channel Center, 2010).

Screen size: about 310,000 compounds; about 2,800 (0.9%) were called active.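 Rule for the calls: active = B-score of the integrated calcium signal more than 4 SD below the library mean, with starting fluorescence not abnormally high; inactive = the rest.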 The entries come from a sample that favours actives as a whole.

The nature of the assay: RGS4 potentiators or activators, primary screen, cell-based, HEK293 M3R inducible RGS4, calcium flux (AID 463111).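 For B-score: negative B-score means reduced calcium response which marks RGS4 activation or potentiation.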 Particulars: HEK293 M3R/inducible RGS4, carbachol calcium flux Fluo4, at 10 µM; active compounds read low. Summed up:
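Reagent: ECmax carbachol challenge; Test system: M3R-expressing HEK293 line, RGS4 induced by doxycycline; Schedule: overnight RGS4 induction, 30 min dye load 37 °C, 20 min compound RT; Detection: calcium dye Fluo4 fluorescence; Read-out: Agonist-evoked peak-minus-minimum fluorescence over baseline, integrated ratio, B score.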
(Calcium assays in cells follow changes in intracellular calcium, usually with a dye or a luminescent sensor.)
Consider `Cc1ccc(N2C(=O)CC(Nc3cccc4ccccc34)C2=O)cc1` (centres undefined), for which the B-score was -8.55 (active).
As to `CCSc1nc(=S)n(CC)c(C)c1C(C)=O`, the B-score entry is “inactive”.
Under `COc1ccc(C(CC(=O)c2ccccc2)S(=O)(=O)c2ccccc2)cc1` (centres undefined) stands “inactive”.
For `COc1ccccc1C(=O)NC(=S)Nc1ccccc1N1CCCCC1` the value was “inactive”; for `COCCCNC(=O)CNC(=O)c1nn(-c2ccc(OC)cc2)c(=O)c2ccccc12`, “inactive”; for `CCCCN1C(=O)/C(=C/C=C2/C=Cc3ccccc3N2CC)SC1=S`, “inactive”.
For `O=C(CN1CCCCCC1)N1c2ccccc2Sc2ccc(C(F)(F)F)cc21` the value was -7.9 (active).
As to `CC(C)=CCCC(C)CN1CCC(n2nccc2NC(=O)c2ccccc2)CC1` (centres undefined), the B-score entry was “inactive”.
For `COc1ccccc1CNC(=O)C1CCN(C(=O)[C@@H]2Cc3ccccc3CN2)CC1` the value was “inactive”.
For `CCC(Oc1ccccc1C)C(=O)Nc1ccc(S(=O)(=O)Nc2cc(C)on2)cc1` (centres undefined), the B-score entry is “inactive”.
As to `COc1cc(NS(=O)(=O)c2ccc(NC(=O)CN3C(=O)c4ccccc4C3=O)cc2)ncn1`, the B-score result was “inactive”.
Under `CCCCCC(O)(CCN1CCCCC1)c1ccccc1` (centres undefined) stands -9.9 (active); under `COc1ccc(-c2cc(C(=O)Nc3ccccc3O)c3ccccc3n2)cc1`, “inactive”.
For `COc1cccc(NC(=O)N2C3CCCC2CC(NC(C)=O)C3)c1` (centres undefined) the value was “inactive”; for `COCCNc1cc(-c2ccccc2)nc2cc(-c3cccc(F)c3)nn12`, -7.61 (active); for `CCOC(=O)c1ccc(-n2c(CCC(=O)O)ccc2-c2ccccc2)cc1`, “inactive”.
Turning to `O=C(Nc1cccc(Cl)c1)c1cc([N+](=O)[O-])ccc1N1CCN(CCO)CC1`, the B-score entry is “inactive”.
Under `CCn1nc(C)c(CNC(=O)C2CCC(=O)N(Cc3cccc(F)c3)C2)c1C` (centres undefined) stands “inactive”.
For `Cc1ccc(-c2nc(-c3cccnc3)sc2CC(=O)Nc2ccc(C)c(Cl)c2)cc1` the value was “inactive”; for `C#CC(CCN1CCCCC1)(OC)c1ccccc1` (centres undefined), -8.27 (active); for `Cc1ccc(-n2c(-c3ccc(Cl)cc3)n[nH]c2=S)cc1`, “inactive”.
For `COc1ccc(CC2(CO)CCN(Cc3cnn(C)c3)CC2)cc1` the value was “inactive”; for `COc1ccccc1CCCNC(=O)C1CCC(=O)N(CCN2CCOCC2)C1` (centres undefined), “inactive”; for `CN(C(=O)c1cccc(OC2CCN(S(=O)(=O)N(C)C)CC2)c1)C1CCOC1` (centres undefined), “inactive”.
`CSc1ccc(NC(=O)/C=C/C(=O)O)cc1`: the B-score entry is “inactive”.
For `Cc1cccc(CC(=O)N2CCN=C2SCc2ccc([N+](=O)[O-])cc2)c1`, the B-score result is “inactive”.
With `Cc1oc(C(N)=O)cc1COc1ccc(C(N)=O)cc1`, the B-score result was “inactive”.
In the case of `Cn1nccc1C(=O)NC1CCCc2c1cnn2-c1ccccc1F` (centres undefined), the B-score entry is “inactive”.
For `COc1ccc(CN(C)C(=O)c2cc(-c3ccc(C)cc3C)nc3ccccc23)c(OC)c1OC` the value was -11.6 (active).
Under `COc1ccc(NC(=O)c2cc3nc(-c4ccccc4)cc(C)n3n2)cc1OC` stands “inactive”.
Under `CN(/C(=N/S(=O)(=O)c1cccs1)c1ccccc1)c1ccc(O)cc1` stands “inactive”; under `CCCn1nnnc1NC(=O)COc1ccc(Cl)cc1C`, “inactive”; under `Cc1ccc(C)c(NC(=O)NNC(=O)c2ccc3ccccc3c2O)c1`, “inactive”.
`CCOc1ccc(C(CC(=O)O)NC(=O)COc2ccccc2)cc1` (centres undefined): the B-score is -7.76 (active).
Under `N/C(Cc1ccc([N+](=O)[O-])cc1)=N\OC(=O)C1CCCCC1` stands “inactive”; under `CCOC(=O)CNC(=O)N1c2ccccc2Sc2ccccc21`, “inactive”.
For `OCCC1CN(Cc2ccc3nsnc3c2)CCN1C1CCCCC1` (centres undefined) the value was “inactive”.
In the case of `CC(C)NC(=O)C(=O)NCCCOC(C)C`, the B-score entry was “inactive”.
As to `CC(=O)c1cccc(CN2CCC(CO)(Cc3ccccc3)CC2)c1`, the B-score result is “inactive”.
As for `Cc1cc(C)n(Cc2cnc(N3CCOCC3)s2)n1`, the B-score result was “inactive”.
Under `CCOC(=O)COc1ccc([N+](=O)[O-])cc1` stands “inactive”.
Consider `CCCCOc1ccc(C(=O)NN2CCN(C)CC2)cc1`, for which the B-score result is “inactive”.
Under `COc1ccc(C(=O)NC2CCCc3c2cnn3-c2cccc(C)c2C)c(OC)n1` (centres undefined) stands -10.2 (active).
Under `O=C(CN1CCC(NC(=O)C2CC2)CC1)Nc1ccccc1[N+](=O)[O-]` stands “inactive”; under `CN(Cc1ccccc1)c1nc2c(c(=O)[nH]c(=O)n2C)n1CCSc1nc2ccccc2[nH]1`, “inactive”; under `COc1ccc(CN(C)C(=O)Cc2c[nH]c3ccccc23)c(OC)c1OC`, “inactive”.
Under `C[N+](C)(C)CCNC(=O)c1cc[n+](Cc2ccccc2)c(/C=N/O)c1` stands “inactive”.
For the compound `N=c1c2c3c(sc2ncn1N)CCCCC3`, the B-score result is “inactive”.
Under `COc1cccc(NC(=O)CN2CCN(c3nc(-c4cccc(OC)c4)cs3)CC2)c1` stands “inactive”; under `CCOC(=O)c1c(NC(=O)Cn2nc(C(F)(F)F)cc2C)sc2c1CCC2`, “inactive”; under `CCCCn1c(N)c(N(CC(C)C)C(=O)C2CSC3(C)CCC(=O)N23)c(=O)[nH]c1=O` (centres undefined), “inactive”.
For `COc1cccc2sc(N(CCCN(C)C)C(=O)CCS(=O)(=O)c3ccccc3)nc12` the value was “inactive”; for `O=C(NCC1CCCO1)c1cc2c([nH]c3ccccc32)c(-c2ccc(F)cc2)n1` (centres undefined), -11.5 (active); for `COc1ccc(C(=O)Oc2ccc(-c3nnco3)cc2)cc1S(=O)(=O)N1CCOCC1`, “inactive”.
With `COc1cccc(NC(=S)C(C#N)=C2N(C)c3ccccc3N2C)c1`, the B-score entry is “inactive”.
Take `CC(C)C(=O)Nc1cccc(NC(=S)NC(=O)C(c2ccccc2)c2ccccc2)c1`: the B-score entry is “inactive”.
For `COc1ccc(/C(C)=N\NC(=O)c2ccc(-c3ccccc3)cc2)c(F)c1` the value was “inactive”; for `CCOC(=O)c1c(NC(=O)C(C)Sc2c[nH]c3ccccc23)sc2c1CCC2` (centres undefined), -7.36 (active); for `COC(=O)c1ccc(C2C3=C(Nc4nnnn42)c2ccccc2OC3)cc1` (centres undefined), “inactive”.
For `O=C(Nc1cccn(Cc2c(Cl)cccc2Cl)c1=O)c1ccc(Cl)cc1` the value was “inactive”.
Under `O=C(NCCCCc1ccccc1)C1CC(c2ccc([N+](=O)[O-])cc2)=NO1` (centres undefined) stands “inactive”.
Turning to `O=S(=O)(c1ccc(Br)cc1)n1ccc2ccccc21`, the B-score was -7.7 (active).
Under `CCCCCOc1ccc(CSC2=NCCN2)cc1[N+](=O)[O-]` stands “inactive”; under `COc1cc(C2OC(c3cc(OC)c(OC)c(OC)c3)C(C)C2C)cc(OC)c1OC` (centres undefined), “inactive”.
